The results in this text go back to ChEMBL document CHEMBL2390921, “A novel benzazepinone sodium channel blocker with oral efficacy in a rat model of neuropathic pain” (Bioorg Med Chem Lett, 2013).

In data set [1] the target is hERG (KCNH2) (Homo sapiens, UniProt Q12809). The data set is described as follows: Displacement of [35S]-MK0499 from human ERG expressed in HEK293 cell membranes at 10 uM after 2 hrs by liquid scintillation counting analysis relative to control. The settings on record: membranes of HEK293 cells that express human ERG, probe [35S]-MK0499. The essentials: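 hERG binding assay measuring displacement of 35S-labelled MK-0499, a known hERG blocker.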

Data set [2] addresses Sodium channel protein type 9 subunit alpha (Homo sapiens, UniProt Q15858). Put plainly: Inhibition of human NaV1.7 channel expressed in HEK293 cells by FRET assay. The data set is classed as cell-based. The method, boiled down:
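HEK293 cells stably expressing human Nav1.7. Channel block was read in a functional membrane-potential assay based on FRET between two membrane-associated dyes; IC50 determined.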

Data set [3] deals with Rattus norvegicus. The data set is described as follows: Analgesic activity in po dosed rat spinal nerve ligation neuropathic pain model assessed as reversal of allodynia measured at 2 to 4 hrs. The data set is classed as functional. The method, boiled down:
(§1)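 Rat spinal nerve ligation model. Seven days after surgery, rats received a single oral dose (3, 10 or 30 mg/kg) of test agent or vehicle. Tactile allodynia was scored at 2, 4, 8 and 24 h post-dose with calibrated von Frey filaments using an up-down paradigm. Threshold is the force giving a 50% withdrawal rate. %MPE = (post-compound − post-SNL)/(pre-SNL − post-SNL) × 100, where 100% is full reversal.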

Data set [4] has as its system Rattus norvegicus. Put plainly: Analgesic activity in rat spinal nerve ligation neuropathic pain model assessed as reversal of allodynia at 30 mg/kg, po measured at 2 hrs relative to control. Type of data set: functional. The method, boiled down:
as §1

Data set [5] can be described thus: Plasma clearance in Sprague-Dawley rat at 3 mg/kg, po and 1 mg/kg, iv. The data set is classed as ADME, organism-based. The essentials: (§2)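 Fasted male Sprague–Dawley rats (n = 3 per route) were dosed with 1.5 mg/mL solutions in PEG300/water or DMSO/PEG300/water, either 1.0 mg/kg iv via femoral-vein cannula or 3.0 mg/kg by oral gavage. Blood was sampled at 5 min (iv only), 15 and 30 min, and 1, 2, 4, 6 and 8 h. Plasma levels were measured by LC–MS/MS after acetonitrile protein precipitation.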

Data set [6] in a line: Half life in Sprague-Dawley rat at 3 mg/kg, po and 1 mg/kg, iv. The data set is classed as ADME, organism-based. Particulars: in vivo. The essentials: as §2
In data set [7] the test system is Rattus norvegicus. Put plainly: Dose normalized AUC in Sprague-Dawley rat at 3 mg/kg, po. Type of data set: ADME, organism-based. Details: dose 3 mg/kg, route oral. The settings on record: in vivo. The method, boiled down: as §2
Data set [8] is described as follows: Oral bioavailability in Sprague-Dawley rat at 3 mg/kg. The data set is classed as ADME, organism-based. Particulars: in vivo. The method, boiled down:
as §2

For data set [9], the system named is Rattus norvegicus. Put plainly: Neurotoxicity in rat assessed as reduction in latency time at => 30 mg/kg, po after 2 hrs by rotarod test relative to vehicle-treated control. The data set is classed as toxicity, organism-based. Details: dose 30 mg/kg, route oral; scale not given: the % may be the effect or the level left. Particulars: in vivo. The essentials:
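Rats trained on rotarod 3 min at 10 rpm; single oral dose of test compound or vehicle (30 or 100 mg/kg); tested at 2 and 4 h post-dose with speed at 10 rpm for 60 s then accelerated to 60 rpm; time to fall after start of acceleration recorded. Significant impairment defined as >20% reduction in latency time.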

Sequence of hERG (KCNH2) (Q12809 whole entry): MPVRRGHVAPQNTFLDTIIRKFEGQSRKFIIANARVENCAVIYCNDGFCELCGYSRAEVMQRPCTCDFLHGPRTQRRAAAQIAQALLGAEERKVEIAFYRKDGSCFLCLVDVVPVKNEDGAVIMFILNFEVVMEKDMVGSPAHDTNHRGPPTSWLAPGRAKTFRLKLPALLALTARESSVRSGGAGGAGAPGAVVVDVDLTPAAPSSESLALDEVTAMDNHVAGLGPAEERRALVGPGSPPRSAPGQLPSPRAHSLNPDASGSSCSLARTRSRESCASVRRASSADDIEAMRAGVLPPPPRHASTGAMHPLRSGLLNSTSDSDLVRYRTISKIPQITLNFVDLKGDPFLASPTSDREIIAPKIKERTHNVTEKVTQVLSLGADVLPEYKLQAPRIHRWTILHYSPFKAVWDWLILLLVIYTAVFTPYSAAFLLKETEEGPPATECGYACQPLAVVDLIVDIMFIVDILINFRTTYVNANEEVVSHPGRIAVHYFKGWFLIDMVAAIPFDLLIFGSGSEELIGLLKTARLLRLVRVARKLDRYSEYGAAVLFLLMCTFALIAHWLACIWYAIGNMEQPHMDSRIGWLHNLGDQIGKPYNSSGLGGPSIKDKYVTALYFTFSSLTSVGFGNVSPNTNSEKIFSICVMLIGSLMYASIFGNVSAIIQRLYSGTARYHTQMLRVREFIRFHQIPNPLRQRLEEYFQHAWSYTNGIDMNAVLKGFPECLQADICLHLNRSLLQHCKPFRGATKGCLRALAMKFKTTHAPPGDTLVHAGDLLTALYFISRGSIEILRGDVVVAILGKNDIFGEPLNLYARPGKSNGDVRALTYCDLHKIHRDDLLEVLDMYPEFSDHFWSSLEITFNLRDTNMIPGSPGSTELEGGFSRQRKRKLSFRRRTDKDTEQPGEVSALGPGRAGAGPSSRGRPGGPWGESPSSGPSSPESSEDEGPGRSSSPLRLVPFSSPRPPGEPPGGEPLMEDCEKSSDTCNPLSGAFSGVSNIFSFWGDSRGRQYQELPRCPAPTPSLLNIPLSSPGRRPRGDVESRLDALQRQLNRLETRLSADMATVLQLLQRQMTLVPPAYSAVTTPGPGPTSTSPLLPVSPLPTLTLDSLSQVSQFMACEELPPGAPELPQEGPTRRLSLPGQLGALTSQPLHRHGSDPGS
Sequence of Sodium channel protein type 9 subunit alpha (Q15858 whole entry): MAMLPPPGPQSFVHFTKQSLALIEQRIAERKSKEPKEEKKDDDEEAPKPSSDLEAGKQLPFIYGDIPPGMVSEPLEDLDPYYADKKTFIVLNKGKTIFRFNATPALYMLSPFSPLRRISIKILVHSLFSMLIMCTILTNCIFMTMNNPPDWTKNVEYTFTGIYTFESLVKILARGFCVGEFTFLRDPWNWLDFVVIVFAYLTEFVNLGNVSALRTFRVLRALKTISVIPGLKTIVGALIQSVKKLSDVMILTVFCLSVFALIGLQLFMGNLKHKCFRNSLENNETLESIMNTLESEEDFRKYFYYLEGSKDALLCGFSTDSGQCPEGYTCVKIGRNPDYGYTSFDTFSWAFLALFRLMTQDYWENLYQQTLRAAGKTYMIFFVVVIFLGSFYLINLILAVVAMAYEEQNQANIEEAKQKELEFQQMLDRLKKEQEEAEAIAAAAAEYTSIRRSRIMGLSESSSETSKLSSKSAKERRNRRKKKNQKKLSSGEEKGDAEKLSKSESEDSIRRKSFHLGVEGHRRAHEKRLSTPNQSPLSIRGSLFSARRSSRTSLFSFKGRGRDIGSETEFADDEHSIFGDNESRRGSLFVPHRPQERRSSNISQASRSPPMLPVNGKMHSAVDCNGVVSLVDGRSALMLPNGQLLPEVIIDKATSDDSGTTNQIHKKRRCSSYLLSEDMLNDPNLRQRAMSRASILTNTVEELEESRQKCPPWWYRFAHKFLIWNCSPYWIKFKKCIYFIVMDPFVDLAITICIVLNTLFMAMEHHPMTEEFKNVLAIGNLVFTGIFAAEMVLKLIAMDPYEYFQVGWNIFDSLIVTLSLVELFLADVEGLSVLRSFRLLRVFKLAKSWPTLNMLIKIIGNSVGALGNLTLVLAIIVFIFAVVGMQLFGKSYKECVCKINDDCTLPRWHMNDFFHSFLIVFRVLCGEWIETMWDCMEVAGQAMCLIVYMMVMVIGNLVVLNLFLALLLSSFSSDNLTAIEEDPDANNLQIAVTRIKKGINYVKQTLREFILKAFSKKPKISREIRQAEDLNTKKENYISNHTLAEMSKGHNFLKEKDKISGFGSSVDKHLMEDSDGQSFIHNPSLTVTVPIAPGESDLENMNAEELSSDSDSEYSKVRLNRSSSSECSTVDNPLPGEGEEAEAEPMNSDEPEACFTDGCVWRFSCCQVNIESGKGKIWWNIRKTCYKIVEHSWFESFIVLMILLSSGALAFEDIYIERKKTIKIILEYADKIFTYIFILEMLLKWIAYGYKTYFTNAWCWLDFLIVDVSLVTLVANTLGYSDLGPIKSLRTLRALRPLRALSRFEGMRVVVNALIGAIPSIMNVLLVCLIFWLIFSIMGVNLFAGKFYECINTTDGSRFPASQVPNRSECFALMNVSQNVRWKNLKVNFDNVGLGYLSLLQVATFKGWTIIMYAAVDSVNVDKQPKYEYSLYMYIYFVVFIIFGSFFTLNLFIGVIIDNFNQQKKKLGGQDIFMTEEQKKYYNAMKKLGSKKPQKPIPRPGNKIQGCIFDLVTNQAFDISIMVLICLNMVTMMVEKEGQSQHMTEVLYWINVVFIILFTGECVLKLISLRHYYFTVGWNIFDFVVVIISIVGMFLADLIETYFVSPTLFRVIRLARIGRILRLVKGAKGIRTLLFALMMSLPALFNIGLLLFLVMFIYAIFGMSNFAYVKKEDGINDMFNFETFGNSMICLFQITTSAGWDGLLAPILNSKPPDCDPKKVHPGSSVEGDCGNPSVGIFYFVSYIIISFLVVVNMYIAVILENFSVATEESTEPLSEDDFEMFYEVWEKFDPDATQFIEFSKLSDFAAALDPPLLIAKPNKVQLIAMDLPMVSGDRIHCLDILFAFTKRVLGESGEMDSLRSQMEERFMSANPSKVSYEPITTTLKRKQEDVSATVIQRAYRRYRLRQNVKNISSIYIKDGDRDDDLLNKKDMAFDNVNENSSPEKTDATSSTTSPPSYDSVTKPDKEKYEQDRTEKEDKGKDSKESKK

`CC1CC1N1C(=O)[C@H](NC(=O)[C@@H](Cc2ccccc2F)NC(=O)c2ccc(F)cc2C(F)(F)F)CCc2c(F)c(F)cc(F)c21` (stereo partly drawn) returned an inhibition at 2 h, 10 µM in data set [1] of 44%. In data set [2], this molecule displayed an IC50 of 131 nM.

On to `Cc1cccc(C)c1OCC(C)N` (stereo not drawn) [MEXILETINE], for which the ED50 in [3] stood at 45 mg/kg. Moreover, the Activity in [4] turned out to be 42%.

`CC(C)N1C(=O)[C@H](NC(=O)[C@@H](Cc2ccccc2OC(F)(F)F)NC(=O)OC(C)(C)C)CCc2ccc(C(F)(F)F)cc21` yielded a clearance in data set [5] of 26 mL/min/kg. Also, the half-life in data set [6] is 1.3 h. The molecule further returned an AUC/dose in data set [7] of 0.22 µM·h/mg/kg. In [1], this molecule registered an inhibition at 2 h, 10 µM of 19%. In data set [8], this molecule showed a bioavailability of 21%. Also, in data set [2], the IC50 stood at 494 nM.

Turning to `CC(C)N1C(=O)[C@H](NC(=O)[C@@H](Cc2ccccc2OC(F)(F)F)NC(=O)OC(C)(C)C)CCc2cc(C(F)(F)F)ccc21`, the clearance in [5] was found to be 39 mL/min/kg. Moreover, in data set [6], the half-life is 1.9 h. In data set [7], this molecule displayed an AUC/dose of 0.41 µM·h/mg/kg. The inhibition at 2 h, 10 µM in [1] came out at 7%. In [8], this molecule displayed a bioavailability of 59%. In data set [2], this molecule came in with an IC50 of 181 nM.

In turn, `CC1CC1N1C(=O)[C@H](NC(=O)[C@@H](Cc2ccccc2F)NC(=O)C2CC2C(F)(F)F)CCc2c(F)c(F)cc(F)c21` (stereo partly drawn) came in with an inhibition at 2 h, 10 µM in data set [1] of 54%. The midpoint of inhibition in [2], the IC50, lay at 101 nM.

In the case of `CC(C)N1C(=O)[C@H](NC(=O)[C@@H](Cc2ccccc2F)NC(=O)c2ccc(F)cc2C(F)(F)F)CCc2cc(Cl)ccc21`, the AUC/dose in data set [7] was 0.58 µM·h/mg/kg.

In the case of `CC(C)N1C(=O)[C@H](NC(=O)[C@@H](Cc2ccccc2OC(F)(F)F)NC(=O)OC(C)(C)C)CCc2cccc(F)c21`, the clearance in data set [5] stood at 21 mL/min/kg. In [6], this molecule had a half-life of 2.7 h. The molecule also showed an AUC/dose in data set [7] of 0.39 µM·h/mg/kg. Further, the inhibition at 2 h, 10 µM in data set [1] worked out at 24%. Moreover, the bioavailability in data set [8] worked out at 27%. The IC50 in data set [2] worked out at 70 nM.

Take `NCC1(CC(=O)O)CCCCC1` [GABAPENTIN]: the Activity in [9] was more than 20%; in data set [4], 36%. Also, in data set [3], the 50% effective dose (ED50) was 50 mg/kg.

The molecule `CC(C)N1C(=O)[C@H](NC(=O)[C@@H](Cc2ccccc2F)NC(=O)c2ccc(F)cc2C(F)(F)F)CCc2c(F)c(F)cc(F)c21` had a clearance in data set [5] of 19 mL/min/kg. The molecule further had a half-life in [6] of 5.6 h. In data set [7], the AUC/dose is 1 µM·h/mg/kg. In [1], the inhibition at 2 h, 10 µM was 20%. The molecule further displayed a bioavailability in data set [8] of 68%. Moreover, in data set [2], the IC50 came out at 103 nM.

`CC(C)N1C(=O)[C@H](NC(=O)[C@@H](Cc2ccccc2F)NC(=O)c2ccccc2C(F)(F)F)CCc2c(F)c(F)cc(F)c21` displayed an inhibition at 2 h, 10 µM in [1] of 10%. This molecule had an IC50 in [2] of 229 nM.

The molecule `CC(C)N1C(=O)[C@H](NC(=O)[C@@H](Cc2ccccc2OC(F)(F)F)NC(=O)OC(C)(C)C)CCc2cc(F)cc(F)c21` yielded a clearance in data set [5] of 17 mL/min/kg. In data set [6], the half-life was 2.7 h. The same molecule yielded an AUC/dose in [7] of 0.54 µM·h/mg/kg. The same molecule displayed an inhibition at 2 h, 10 µM in data set [1] of 21%. In data set [8], the bioavailability worked out at 30%. In addition, in [2], inhibition was half-maximal at 57 nM (IC50).

Molecule `CC(C)N1C(=O)[C@H](NC(=O)[C@@H](Cc2ccccc2OC(F)(F)F)NC(=O)OC(C)(C)C)CCc2c(F)c(F)cc(F)c21` came in with an inhibition at 2 h, 10 µM in [1] of 24%. Also, the 50% inhibitory concentration (IC50) in [2] is 67 nM.

Turning to `CC(C)N1C(=O)[C@H](NC(=O)[C@@H](Cc2ccccc2OC(F)(F)F)NC(=O)OC(C)(C)C)CCc2cc(Cl)ccc21`, in data set [7], the AUC/dose amounted to 0.71 µM·h/mg/kg.

Molecule `CC(C)N1C(=O)[C@H](NC(=O)[C@@H](Cc2ccccc2F)NC(=O)c2ccccn2)CCc2c(F)c(F)cc(F)c21` gave an inhibition at 2 h, 10 µM in data set [1] of 22%. Half-maximal inhibition in data set [2] (IC50) required 443 nM.

`CC1CC1C(=O)N[C@H](Cc1ccccc1F)C(=O)N[C@@H]1CCc2c(F)c(F)cc(F)c2N(C(C)C)C1=O` (stereo partly drawn) returned a clearance in data set [5] of 35 mL/min/kg. Moreover, the half-life in data set [6] was 0.8 h. For the same molecule, in [7], the AUC/dose was 0.44 µM·h/mg/kg. Further, in [1], the inhibition at 2 h, 10 µM stood at 0%. Also, the bioavailability in [8] came out at 47%. The half-maximal inhibitory concentration (IC50) in data set [2] came out at 103 nM.

In data set [5], `CC(C)N1C(=O)[C@H](NC(=O)[C@@H](Cc2ccccc2OC(F)(F)F)NC(=O)OC(C)(C)C)CCc2cc(F)ccc21` gave a clearance of 16 mL/min/kg. In data set [6], this molecule showed a half-life of 2.3 h. This molecule came in with an AUC/dose in data set [7] of 0.66 µM·h/mg/kg. For the same molecule, in data set [1], the inhibition at 2 h, 10 µM turned out to be 24%. The bioavailability in data set [8] stood at 35%. Also, half-maximal inhibition in data set [2] (IC50) required 34 nM.

In [5], `CC(C)N1C(=O)[C@H](NC(=O)[C@@H](Cc2ccccc2F)NC(=O)C2CC2C(F)(F)F)CCc2c(F)c(F)cc(F)c21` (stereo partly drawn) had a clearance of 23 mL/min/kg. The half-life in data set [6] was 2.2 h. Besides, in [7], the AUC/dose stood at 0.79 µM·h/mg/kg. In [1], this molecule showed an inhibition at 2 h, 10 µM of 2%. For the same molecule, in [8], the bioavailability was 62%. Further, the concentration for half-maximal inhibition (IC50) in data set [2] amounted to 137 nM.

Molecule `O=C(N[C@H](Cc1ccccc1F)C(=O)N[C@@H]1CCc2c(F)c(F)cc(F)c2N(C2CC2)C1=O)c1ccc(F)cc1C(F)(F)F` had an inhibition at 2 h, 10 µM in data set [1] of 31%. This molecule showed an IC50 in data set [2] of 85 nM.

Take `CC(C)N1C(=O)[C@H](NC(=O)[C@@H](Cc2ccccc2F)NC(=O)c2ccc(F)cc2C(F)(F)F)CCc2cc(Cl)cc(F)c21`: in [5], the clearance came to 21 mL/min/kg. The molecule also had a half-life in data set [6] of 1.9 h. In data set [7], this molecule registered an AUC/dose of 0.93 µM·h/mg/kg. In addition, the inhibition at 2 h, 10 µM in [1] turned out to be 17%. Also, the bioavailability in data set [8] turned out to be 74%. The concentration for half-maximal inhibition (IC50) in data set [2] came out at 260 nM.

`CC(C)N1C(=O)[C@H](NC(=O)[C@@H](Cc2ccccc2F)NC(=O)c2ccc(F)cc2C(F)(F)F)CCc2cc(F)ccc21`: the clearance in data set [5] worked out at 36 mL/min/kg. This molecule also gave a half-life in data set [6] of 1.7 h. Also, the AUC/dose in data set [7] was found to be 0.45 µM·h/mg/kg. This molecule also returned an inhibition at 2 h, 10 µM in data set [1] of 36%. In data set [8], this molecule came in with a bioavailability of 56%. In data set [2], this molecule registered a 50% inhibitory concentration (IC50) of 254 nM.

For `CC(C)N1C(=O)[C@H](NC(=O)[C@@H](Cc2ccccc2F)NC(=O)c2ccc(F)cc2C(F)(F)F)CCc2cc(C(F)(F)F)ccc21`, the clearance in data set [5] stood at 33 mL/min/kg. Also, the half-life in data set [6] was 2.5 h. In addition, the AUC/dose in data set [7] came to 0.6 µM·h/mg/kg. Also, the inhibition at 2 h, 10 µM in [1] came out at 10%. The bioavailability in data set [8] was found to be 75%. The IC50 in data set [2] turned out to be 359 nM.

As for `CC(C)N1C(=O)[C@H](NC(=O)[C@@H](Cc2ccccc2F)NC(=O)c2ccc(F)cc2C(F)(F)F)CCc2cc(F)cc(F)c21`, the clearance in [5] was found to be 21 mL/min/kg. This molecule also gave a half-life in data set [6] of 1.9 h. Moreover, the AUC/dose in data set [7] worked out at 0.42 µM·h/mg/kg. Also, the inhibition at 2 h, 10 µM in data set [1] turned out to be 34%. The bioavailability in data set [8] turned out to be 31%. Also, in [2], half-maximal inhibition (IC50) required 264 nM.

Regarding `CC(C)N1C(=O)[C@H](NC(=O)[C@@H](Cc2ccccc2OC(F)(F)F)NC(=O)OC(C)(C)C)CCc2ccccc21`, the AUC/dose in data set [7] came out at 0.31 µM·h/mg/kg.

With `CC(C)N1C(=O)[C@H](NC(=O)[C@@H](Cc2ccccc2OC(F)(F)F)NC(=O)OC(C)(C)C)CCc2ccc(F)cc21`, the clearance in data set [5] amounted to 29 mL/min/kg. In data set [6], this molecule gave a half-life of 2.5 h. The molecule also gave an AUC/dose in data set [7] of 0.2 µM·h/mg/kg. Further, the inhibition at 2 h, 10 µM in [1] is 26%. This molecule also came in with a bioavailability in data set [8] of 20%. The molecule also gave an IC50 in data set [2] of 18 nM.
